Published values gathered from unrelated publications.
GRK4: G protein-coupled receptor kinase 4 (GRK4, Homo sapiens, UniProt P32298)
OPRM1: Mu-type opioid receptor (OPRM1, Homo sapiens, UniProt P35372)

SMILES	target	effect on	action	method	tested at	endpoint	value
C[C@]1(O)CCCN(c2nc(Nc3ccc(S(=O)(=O)N[C@H]4CC[C@H](CN5CCN(c6ccc(C7CCC(=O)NC7=O)cc6F)CC5)CC4)cc3Cl)ncc2C(F)(F)F)C1 (stereo partly shown)	GRK4	binding	–	competition with immobilised ligand	1 µM	remaining binding	93%
Cc1cc(O)c(-c2ccc([C@@H](C)CN(C)C)cc2)c2c1[nH]c(=O)c1sccc12	SRSF protein kinase 1 (SRPK1, Homo sapiens, UniProt Q96SB4)	enzyme activity	inhibitor	–	0.1 µM	inhibition	1.88%
Cc1cc(S(=O)(=O)N[C@H]2CC[C@H](CN3CCN(c4ccc(C5CCC(=O)NC5=O)cc4F)CC3)CC2)ccc1Nc1ncc(C(F)(F)F)c(N2CCC[C@](C)(O)C2)n1 (stereo partly shown)	GRK4	binding	–	competition with immobilised ligand	1 µM	remaining binding	89%
C#Cc1cc(-c2cc(Nc3nc(N[C@@H](C)c4ccc(F)cn4)ncc3Cl)n[nH]2)ccc1C=O	cGMP-dependent protein kinase 1 (PRKG1, Homo sapiens, UniProt Q13976)	enzyme activity	inhibitor	–	0.2 µM	inhibition	3.89%
COc1ccc2oc(-c3ccc4nc(N)oc4c3)c/c(=N\c3ccccc3NC(=O)CCN)c2c1	Protein kinase C alpha type (PRKCA, Homo sapiens, UniProt P17252)	binding	–	–	1 µM	remaining binding	100%
Cc1cc(F)cc2c(CCC(=O)N[C@@H]3C(=O)NC[C@H]3O)c(-c3ccc(F)cc3)[nH]c12	OPRM1	cell-free assay	–	–	10 µM	inhibition	5%
NC/C(=C\F)COc1cccc(Cn2c(=S)[nH]c(=O)c3[nH]cnc32)c1	OPRM1	ligand displacement	–	radioligand	10 µM	inhibition	< 50%
CCN1/C(=C/C(C)=O)Sc2ccc(F)cc21	OPRM1	ligand displacement	–	radioligand	10 µM	inhibition	0.11%
C1=C/COCc2cc(ccc2OCCN2CCCC2)Nc2nccc(n2)-c2cccc(c2)COC/1	eIF-2-alpha kinase GCN2 (EIF2AK4, Homo sapiens, UniProt Q9P2K8, S808G)	binding	–	–	0.1 µM	remaining binding	9.6%
CCCCC(=O)Nc1ccc(-c2ccc3ncn(CCC)c(=O)c3c2)cn1	Ephrin type-A receptor 6 (EPHA6, Homo sapiens, UniProt Q9UF33)	binding	–	competition with immobilised ligand	0.5 µM	remaining binding	100%
